Results: ChEMBL document CHEMBL4689842, “EUbOPEN Chemogenomics Library wave 1” (2021)

Tested on: U2OS
Experiment: Multiplex assay against U2OS
Assay type: toxicity, cell-based
Settings: human
Outline: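 Hoechst33342, BioTracker Green Microtubule Cytoskeleton Dye, MitoTracker Red and Annexin V Alexa Fluor 680 were added to live cells at seeding, and imaging on a CQ1 microscope at 37°C and 5% CO2 followed compound addition. Gating by CellPathfinder machine learning separated cells into Hoechst high-intensity objects or normal cells, then normal cells into healthy, pyknosed or fragmented nuclei, then pyknosed cells into mitotic or apoptotic. Per cents of healthy-nucleus cells are reported for the tubulin, mitochondrial-mass and membrane-permeability phenotypes.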

[1] = 12 h, 1 µM, compound concentration 1 uM, replicate 1
[2] = 12 h, 1 µM, compound concentration 1 uM, replicate 2
[3] = 12 h, 10 µM, compound concentration 10 uM, replicate 1
[4] = 12 h, 10 µM, compound concentration 10 uM, replicate 2
[5] = 24 h, 1 µM, compound concentration 1 uM, replicate 1
[6] = 24 h, 1 µM, compound concentration 1 uM, replicate 2
[7] = 24 h, 10 µM, compound concentration 10 uM, replicate 1
[8] = 24 h, 10 µM, compound concentration 10 uM, replicate 2

COc1cccc2cc(-c3nc([C@H]4CC[C@H](C(=O)O)CC4)n4ncnc(N)c34)[nH]c12 [OSI-027]
Population Apoptotic (%) [1]: 55% | Population Fragmented Nuclei (%) [1]: 14% | Population Healthy Nuclei (%) [1]: 81% | Population Hoechst High Intensity Objects (%) [1]: 1% | Population Membrane Permeable-Phenotype (%) [1]: 10% | Population Mitochondria Different-Phenotype (%) [1]: 6% | Population Mitotic Cells (%) [1]: 44% | Population Normal (%) [1]: 98% | Population Pyknosed Nuclei (%) [1]: 3% | Population Tubulin-Different-Phenotype (%) [1]: 21% | Total Cell Count [1]: 227 | Population Apoptotic (%) [2]: 33% | Population Fragmented Nuclei (%) [2]: 18% | Population Healthy Nuclei (%) [2]: 79% | Population Hoechst High Intensity Objects (%) [2]: 7% | Population Membrane Permeable-Phenotype (%) [2]: 8% | Population Mitochondria Different-Phenotype (%) [2]: 3% | Population Mitotic Cells (%) [2]: 66% | Population Normal (%) [2]: 92% | Population Pyknosed Nuclei (%) [2]: 1% | Population Tubulin-Different-Phenotype (%) [2]: 31% | Total Cell Count [2]: 117 | Population Apoptotic (%) [3]: 8% | Population Fragmented Nuclei (%) [3]: 5% | Population Healthy Nuclei (%) [3]: 76% | Population Hoechst High Intensity Objects (%) [3]: 10% | Population Membrane Permeable-Phenotype (%) [3]: 10% | Population Mitochondria Different-Phenotype (%) [3]: 21% | Population Mitotic Cells (%) [3]: 91% | Population Normal (%) [3]: 89% | Population Pyknosed Nuclei (%) [3]: 17% | Population Tubulin-Different-Phenotype (%) [3]: 27% | Total Cell Count [3]: 160 | Population Apoptotic (%) [4]: 14% | Population Fragmented Nuclei (%) [4]: 14% | Population Healthy Nuclei (%) [4]: 78% | Population Hoechst High Intensity Objects (%) [4]: 17% | Population Membrane Permeable-Phenotype (%) [4]: 7% | Population Mitochondria Different-Phenotype (%) [4]: 26% | Population Mitotic Cells (%) [4]: 85% | Population Normal (%) [4]: 82% | Population Pyknosed Nuclei (%) [4]: 7% | Population Tubulin-Different-Phenotype (%) [4]: 39% | Total Cell Count [4]: 101 | Population Apoptotic (%) [5]: 29% | Population Fragmented Nuclei (%) [5]: 10% | Population Healthy Nuclei (%) [5]: 81% | Population Hoechst High Intensity Objects (%) [5]: 3% | Population Membrane Permeable-Phenotype (%) [5]: 6% | Population Mitochondria Different-Phenotype (%) [5]: 5% | Population Mitotic Cells (%) [5]: 70% | Population Normal (%) [5]: 96% | Population Pyknosed Nuclei (%) [5]: 8% | Total Cell Count [5]: 270 | Population Apoptotic (%) [6]: 42% | Population Fragmented Nuclei (%) [6]: 13% | Population Healthy Nuclei (%) [6]: 82% | Population Hoechst High Intensity Objects (%) [6]: 5% | Population Membrane Permeable-Phenotype (%) [6]: 10% | Population Mitochondria Different-Phenotype (%) [6]: 7% | Population Mitotic Cells (%) [6]: 57% | Population Normal (%) [6]: 94% | Population Pyknosed Nuclei (%) [6]: 3% | Population Tubulin-Different-Phenotype (%) [6]: 29% | Total Cell Count [6]: 144 | Population Apoptotic (%) [7]: 13% | Population Fragmented Nuclei (%) [7]: 6% | Population Healthy Nuclei (%) [7]: 81% | Population Hoechst High Intensity Objects (%) [7]: 7% | Population Membrane Permeable-Phenotype (%) [7]: 12% | Population Mitochondria Different-Phenotype (%) [7]: 20% | Population Mitotic Cells (%) [7]: 86% | Population Normal (%) [7]: 92% | Population Pyknosed Nuclei (%) [7]: 11% | Population Tubulin-Different-Phenotype (%) [7]: 31% | Total Cell Count [7]: 190 | Population Apoptotic (%) [8]: 0% | Population Fragmented Nuclei (%) [8]: 14% | Population Healthy Nuclei (%) [8]: 84% | Population Hoechst High Intensity Objects (%) [8]: 11% | Population Membrane Permeable-Phenotype (%) [8]: 11% | Population Mitochondria Different-Phenotype (%) [8]: 31% | Population Mitotic Cells (%) [8]: 100% | Population Normal (%) [8]: 88% | Population Pyknosed Nuclei (%) [8]: 1% | Population Tubulin-Different-Phenotype (%) [8]: 34% | Total Cell Count [8]: 120
